From the EternaBench riboswitch data

Test system: MS2 coat protein
Assay: apparent Kd, MS2 coat protein; higher = weaker binding; RNA-MaP array; FMN 200 µM where present
Method in brief: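 Stalled E. coli RNA polymerase transcribed the designs on Illumina sequencing-chip clusters. SNAP-549-labelled MS2 coat protein was titrated from 0.7 or 1.5 nM, doubling to 3 µM, without and then with constant ligand, in 100 mM Tris-HCl pH 7.5, 80 mM KCl, 4 mM MgCl2, BSA, DTT, yeast tRNA and Tween-20. Per-cluster binding curves were fitted to green signal normalised to red-channel RNA signal and control-cluster median Fmax. The apparent Kd is the median of the filtered fits.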

[1] = designed as: OFF switch for flavin mononucleotide, no ligand
[2] = ligand present: flavin mononucleotide, designed as: OFF switch for flavin mononucleotide
[3] = designed as: ON switch for flavin mononucleotide, no ligand
[4] = ligand present: flavin mononucleotide, designed as: ON switch for flavin mononucleotide

Sequence: CCAGCGAGUGUGAGGAUAUGCUGGUCCUUGGAUCAGCAGAAGGCACAUGAGGAUCACCCAUGUGAGGACGUUGG
- apparent Kd [1]: 28.2 nM
- apparent Kd [2]: 248 nM

Sequence: CCAGCGUGUGUGAGGAUAUGCUGGUCCUUGGAUCAGCAGAAGGCACAUGAGGAUCACCCAUGUGAGAGCGUUGG
- apparent Kd [1]: 19.6 nM
- apparent Kd [2]: 86.1 nM

Sequence: CCAGGCAGUGUGAGGAUAUGCUGGUGCUUGCAUCAGCAGAAGGCACAUGAGGAUCACCCAUGUGAAGAGCUUGG
- apparent Kd [1]: 27.6 nM
- apparent Kd [2]: 131 nM

Sequence: CCAUAAAAGAUCCAAAAUUACAACAUGAGGAUCACCCAUGUGCAGGAUAUCGUGAAAGUAAAAUACGAGAAGGGCAAAAACUGC
- apparent Kd [1]: 440 nM
- apparent Kd [2]: 454 nM

Sequence: CCAUAUAACUGAGGAUAUGAUCACCACUAACAUUCAGAAGGCAGACAUGAGGAUCACCCAUGUGAUUUCUCAAUAUUAUACAUC
- apparent Kd [1]: 572 nM
- apparent Kd [2]: 363 nM

Sequence: CCAUCGUGUGUGAGGAUAUGCUGGUCCUUGGAUCAGCAGAAGGCACAUGAGGAUCACCCAUGUGAAAACGAUGG
- apparent Kd [1]: 17.9 nM
- apparent Kd [2]: 56.4 nM

Sequence: CCAUGCAUAGCGAUAUGAUCGAGAGAUCAUGUCGCUAAAUUUAGAAGGACAUGAGGAUCACCCAUGUAGGAUAUGGGAGCAUGC
- apparent Kd [3]: 58.4 nM
- apparent Kd [4]: 17.8 nM

Sequence: CCAUGGCAUGUAGGAUAUAUCUGACAAAGUCAGAUAGAAGGACAUGAGGAUCACCCAUGUAAACCGAAAGGAACAUAGCCAUGG
- apparent Kd [1]: 6.36 nM
- apparent Kd [2]: 6.96 nM

Sequence: CCAUGUUAGCAGGAUAUGCAAUUAUUCUUUUACGCAGAAGGGCUUACAUGAGGAUCACCCAUGUAACAUUUCAU
- apparent Kd [1]: 18.4 nM
- apparent Kd [2]: 77.8 nM

Sequence: CCAUUCAGAGGAUAUGCGCAUAGAUAAGACUUUUUUUCUUAACAUGAGGAUCACCCAUGUAGAAGGCUGUACCC
- apparent Kd [1]: 21.6 nM
- apparent Kd [2]: 19.4 nM

Sequence: CCCAGGUCAUCUCCCGGGAACAACAUGAGGAUCACCCAUGUCUAGGAUAUCCACCAGUCAAUAAAGGAGAAGGAGACGGUGGUU
- apparent Kd [1]: 29.3 nM
- apparent Kd [2]: 31.9 nM

Sequence: CCCAUGUGUGUGAGGAUAUGGUCAGUCAUACUCGGCCAGAAGGCACAUGAGGAUCACCCAUGUGGCCUCUCAUC
- apparent Kd [1]: 17 nM
- apparent Kd [2]: 17.8 nM

Sequence: CCCGCAACAUGAGGAUCACCCAUGUAGGAUAUCGCUAUUGUAAUCAUGAAACAUGAUUACAAUAGCGAGAAGGACAUAUGCGGG
- apparent Kd [1]: 6.77 nM
- apparent Kd [2]: 10.4 nM

Sequence: CCCGGGCCUGUGAGGAUAUCGGGCCCGAAAGGGUUUGAGAAGGCACAUGAGGAUCACCCAUGUAAGGGUUUGGG
- apparent Kd [1]: 33.8 nM
- apparent Kd [2]: 24.7 nM

Sequence: CCCGGGUUUGUGAGGAUAUUGGGCCCGAAAGGGCCCGAGAAGGCACAUGAGGAUCACCCAUGUAAGGGCCCGGG
- apparent Kd [1]: 25.8 nM
- apparent Kd [2]: 26.4 nM

Sequence: CCCGGUCGAGCAGGAUAUAGACCGCGUGCAUUUCCCUCAGAUUGAGACAUGAGGAUCACCCAUGUCUAGAAGGGUUCACCGAAA
- apparent Kd [1]: 5.83 nM
- apparent Kd [2]: 6.93 nM

Sequence: CCCGUGUGUUAAGGAUAUGGCAGGCGCGUUGAACCAGAAGGUAGCACAUGAGGAUCACCCAUGUGAAUGCUCACGACUCGAGCA
- apparent Kd [1]: 40.1 nM
- apparent Kd [2]: 23.6 nM

Sequence: CCCUCACAUGAGGAUCACCCAUGUCAGGAUAUGCGCGGCCAAAAGGGCUGCUAAGGCAGCAGAAGGGACGUGAA
- apparent Kd [1]: 15.9 nM
- apparent Kd [2]: 19.5 nM

Sequence: CCCUGAGACCGGUUAAUUGGCUGAUAGGAUAUCCUCGGACAUGAGGAUCACCCAUGUUAACUAUUGGAGAAGGGUCAGCGAAAG
- apparent Kd [3]: 448 nM
- apparent Kd [4]: 216 nM

Sequence: CCGACGAAAAUCGGGCUACAUGAGGAUCACCCAUGUGCUUCACAGGAUAUGGUACGUAGUGAGUUCCAGAAGGGUGAUUAAUCU
- apparent Kd [3]: 205 nM
- apparent Kd [4]: 129 nM

Sequence: CCGACGUCAGGAUAUCUGAUGUCUAACUUCGGUUAGACAUCAGAGAAGGGACAUGAGGAUCACCCAUGUCGGAG
- apparent Kd [1]: 29 nM
- apparent Kd [2]: 52.8 nM

Sequence: CCGCAUAAGCAGGAUAUCGUAUCGGAAACGAUACGAGAAGGGUUAACAUGAGGAUCACCCAUGUUCCUUAACGG
- apparent Kd [1]: 17.9 nM
- apparent Kd [2]: 18.2 nM

Sequence: CCGCCAAUCGAGAAGGGCCCAUGUGCUACGUCGGCAGGAUAUCGACAUGAGGAUCACCCAUGUUGGCGAUCCUUUUUGGCGAAC
- apparent Kd [1]: 149 nM
- apparent Kd [2]: 108 nM

Sequence: CCGCUAAUAGGAUAUACAUGAGGAUCACCCAUGUCACUCUUCAUUGGUGUCUCUUCAAGUAGAAGGGUUGCUCA
- apparent Kd [1]: 28.5 nM
- apparent Kd [2]: 28.1 nM

Sequence: CCGGAAAUACAGGAUAUAGGAGUCAAUAGACUCCUAGAAGGGUAUACAUGAGGAUCACCCAUGUGUCCUACCGG
- apparent Kd [1]: 35 nM
- apparent Kd [2]: 35.6 nM

Sequence: CCGGCGUCAGGAUAUCCAAUAUAUGACAUGAGGAUCACCCAUGUUUCCACUCGUACCUCCGGAGAAGGGACGAAUA
- apparent Kd [1]: 28.1 nM
- apparent Kd [2]: 24.5 nM

Sequence: CCGUCCUGAGGAUAUCCACCCUCAUACAUGAGGAUCACCCAUGUUCACCUUUGGGUUCCCGGAGAAGGCAGUUUUC
- apparent Kd [1]: 80.2 nM
- apparent Kd [2]: 109 nM

Sequence: CCUAAGCGAGGAUAUACAUGAGGAUCACCCAUGUCCGCGUUCAUGAGGUUAAGAUCUUGUAGAAGGCGCCAAAA
- apparent Kd [1]: 33 nM
- apparent Kd [2]: 161 nM

Sequence: CCUAAGGACACAGGAUAUAGCGUGGUGGGUGGGCUCCAACGACGAGCGGCGCUAGAAGGGUGACCACAUGAGGAUCACCCAUGU
- apparent Kd [3]: 668 nM
- apparent Kd [4]: 205 nM

Sequence: CCUAGAUAGGGAGGAUAUCACAACCAUCCCGGCGAUCCAACUACAUGAGGAUCACCCAUGUGGUGUGAGAAGGCCCAGUAAUAG
- apparent Kd [1]: 143 nM
- apparent Kd [2]: 78.6 nM

Sequence: CCUCAUAUUUAGGAUAUGAUUGGUAAUUAUUAGUUAGAAGGAGGUACAUGAGGAUCACCCAUGUAAUAUUUAAA
- apparent Kd [1]: 21.5 nM
- apparent Kd [2]: 21.2 nM

Sequence: CCUCAUUGGCAGGAUAUCAGCACUAACGUGGUAUGAGAAGGGUCGACAUGAGGAUCACCCAUGUCAAUUGUCUG
- apparent Kd [1]: 31.2 nM
- apparent Kd [2]: 122 nM

Sequence: CCUCCACAUGAGGAUCACCCAUGUCAGGAUAUCGUGUGUGCGUUUUCGGUCUUUCGCGCGAGAAGGGACGACUG
- apparent Kd [1]: 30.2 nM
- apparent Kd [2]: 33 nM

Sequence: CCUCCGUAUUAGGAUAUCGUCCCGGAAACGGGACGAGAAGGAAUAACAUGAGGAUCACCCAUGUUAACGUGAUG
- apparent Kd [1]: 18.8 nM
- apparent Kd [2]: 46.7 nM

Sequence: CCUCGGUUAGGAUAUGGAUGGUCACCCUGCGGUGUACCGCUCCAGAAGGGACAUGAGGAUCACCCAUGUUACGC
- apparent Kd [1]: 106 nM
- apparent Kd [2]: 338 nM

Sequence: CCUCUACAUGAGGAUCACCCAUGUGAGGAUAUCUCGGAGCAGCCACUUAAGGCGCUCCAGAGAAGGCACGUGUA
- apparent Kd [1]: 19.6 nM
- apparent Kd [2]: 28.8 nM

Sequence: CCUCUGUUAGGAUAUCUUUUGUUCGCCGUAGGUCGGAUCAUGGAGAAGGGACAUGAGGAUCACCCAUGUUUACC
- apparent Kd [1]: 29.7 nM
- apparent Kd [2]: 56.2 nM

Sequence: CCUUACACCGAGAAGGGCACGUAUUGAAGAGGGUGCCAGGAACAUCACAUGAGGAUCACCCAUGUGCAGGAUAUCGGCAGGAAC
- apparent Kd [1]: 9.78 nM
- apparent Kd [2]: 22.3 nM

Sequence: CCUUUCGGUGUCAGGAUAUACUGCGCCUGGCGCAAGUAGAAGGGACAUGAGGAUCACCCAUGUAGCGGGACCGA
- apparent Kd [1]: 73.7 nM
- apparent Kd [2]: 81.9 nM

Sequence: CCUUUGAAGAUCCAAAAUUUCGACAUGAGGAUCACCCAUGUGCAGGAUAUCGUGCCAGUGAUGUACGAGAAGGGCAGACUCUGC
- apparent Kd [1]: 132 nM
- apparent Kd [2]: 158 nM

Sequence: CCUUUGAAGAUCCUAAAUUUCGACAUGAGGAUCACCCAUGUGCAGGAUAUCGUGCCAGUGAUGUACGAGAAGGGCCGUCUCUGC
- apparent Kd [1]: 160 nM
- apparent Kd [2]: 155 nM

Sequence: CCUUUGAAGAUCCUGGUUUUCGACAUGAGGAUCACCCAUGUGCAGGAUAUCGUGCCGGUGCUGUGCGAGAAGGGCAGUCUCAGC
- apparent Kd [1]: 15.1 nM
- apparent Kd [2]: 17.9 nM

Sequence: CCUUUGUCAGGAUAUCGAAAAGGGAGGCCAAAGGCCUCCGGUGAGAAGGGACAUGAGGAUCACCCAUGUGAAAA
- apparent Kd [1]: 77.3 nM
- apparent Kd [2]: 383 nM

Sequence: CGAAAUGAUAGAGGAUAUGUUAUACAUGAGGAUCACCCAUGUUUAAUGGGAUUAAUAAAUAUCUUACAGAAGGCUAUUCAAUCG
- apparent Kd [1]: 32 nM
- apparent Kd [2]: 20.7 nM

Sequence: CGACUGUGAGGAUAUGGUGAGUAGUGCCUGAGCGCUGCUCACCAGAAGGCACAUGAGGAUCACCCAUGUAUGAC
- apparent Kd [1]: 110 nM
- apparent Kd [2]: 214 nM

Sequence: CGAGCUGCUGUGAGGAUAUACCUAUGGAUGCGUGGGUAGAAGGCACAUGAGGAUCACCCAUGUCCUGCAGCUCG
- apparent Kd [1]: 42.1 nM
- apparent Kd [2]: 241 nM

Sequence: CGAGGACAUGAGGAUCACCCAUGUAGCUACAAAACGCAGCGACAGGAUAUCCUCUGGUUCCCAUAGGAGAAGGGUCAAACCUUG
- apparent Kd [3]: 29.4 nM
- apparent Kd [4]: 47.3 nM

Sequence: CGAGGCGUACAUGAGGAUCACCCAUGUACCUAACAACAAAGCAAGGAUAUCCUGGCUAUAAUACAGGAGAAGGUGUGGUCCUUA
- apparent Kd [4]: 178 nM

Sequence: CGAGGUGGAGUGAGGAUAUCGUGUUCGAAAGAACGUGAGAAGGCACAUGAGGAUCACCCAUGUGAUCCUGCUCG
- apparent Kd [1]: 105 nM
- apparent Kd [2]: 360 nM

Sequence: CGAGUUUUUGAGAAGGCAUAUUAUAUUAUACCACAUGUUUACAUGAGGAUCACCCAUGUUUCCUAUGAGGAUAUCAGAAUAUCG
- apparent Kd [1]: 11.8 nM
- apparent Kd [2]: 10 nM

Sequence: CGAUAGGACAGAGGAUAUACACAUGAGGAUCACCCAUGUAAUUACAACUCAUGAGGAUCACCCAUGUAGAAGGCUGUCCUAUCG
- apparent Kd [1]: 397 nM
- apparent Kd [2]: 430 nM

Sequence: CGAUAGGACAGAGGAUAUACACAUGAGGAUCACCCAUGUGAUUACAAUUCUUAAGAUUCAAACAUGUAGAAGGCUGUCCUAUCG
- apparent Kd [1]: 9.25 nM
- apparent Kd [2]: 17.4 nM

Sequence: CGAUAGGACAGAGGAUAUACGUGCUAGAGAUACUAGCAAAAUUACAACACAUGAGGAUCACCCAUGUAGAAGGCUGUCCUAUCG
- apparent Kd [1]: 5.04 nM
- apparent Kd [2]: 6.21 nM

Sequence: CGAUAGGACAGAGGAUAUACGUGCUAGAGAUACUAGCAAAAUUUCCUCACAUGAGGAUCACCCAUGUAGAAGGCUGUCCUAUCG
- apparent Kd [1]: 15.6 nM
- apparent Kd [2]: 439 nM

Sequence: CGAUAUACGACGGACGGAAACGUACAUGAGGAUCACCCAUGUAGAAGGCGAUCCGCAACGCGGAUUGAGGAUAUAUAGUAUACA
- apparent Kd [1]: 20.7 nM
- apparent Kd [2]: 14.6 nM

Sequence: CGAUAUAUGAAGGACGGAAACGUACAUGAGGAUCACCCAUGUAGAAGGCGAUCCGCAACGCGGAUCGAGGAUAUAUAGUAUACA
- apparent Kd [1]: 24.2 nM
- apparent Kd [2]: 17.6 nM
